Assay results: ChEMBL document CHEMBL1134485, “Diguanidino and "reversed" diamidino 2,5-diarylfurans as antimicrobial agents” (2001)
In brackets after ≈: the same amount, converted by molar mass.

How the values were obtained:
[1] = system: Mycobacterium tuberculosis; assay: In vitro minimum inhibitory concentration required to inhibit Mycobacterium tuberculosis; assay type: functional
Method in brief: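 M. tuberculosis H37Rv grown in BACTEC 12B medium; fluorometric broth microdilution (Microplate Alamar Blue Assay). […] MIC = lowest concentration reducing relative fluorescence units by ≥90% relative to control culture. Testing done by TAACF.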

Candida albicans [2] = assay: In vitro minimum inhibitory concentration against Candida albicans.; assay type: functional
Candida albicans [3] = assay: In vitro minimum fungicidal concentration against Candida albicans.; assay type: functional
Method in brief: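 Yeast MFC: after broth macrodilution (RPMI 1640/MOPS pH 7.0, 0.5 × 10³ to 2.5 × 10³ CFU/mL, 35 °C, 48 h or 72 h for C. neoformans, drug 100 to 0.09 µg/mL), 100 µL from tubes with complete inhibition plated on Sabouraud agar; lowest concentration yielding three or fewer colonies recorded.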

Nucleic Acid [4] = system: Nucleic Acid
Nucleic Acid [5] = system: Nucleic Acid; remark: listed apart in the source
Aspergillus fumigatus [6] = assay: Antimicrobial activity against Aspergillus fumigatus (MIC); assay type: functional
Aspergillus fumigatus [7] = assay: In vitro minimum fungicidal concentration required to inhibit Aspergillus fumigatus(MFC); assay type: functional
Method in brief: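 Mould MFC: 100 µL aliquots from macrodilution tubes (RPMI 1640/MOPS pH 7.0, 0.5 × 10³ to 2.5 × 10³ CFU/mL conidial inoculum, 30 °C, 48-72 h, drug 100 to 0.09 µg/mL) showing complete growth inhibition plated on Sabouraud agar; MFC taken as lowest drug concentration giving three or fewer colonies.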

SMILES	MIC [1]	MIC (Candida albicans [2])	MFC (Candida albicans [3])	ΔTm (Nucleic Acid [4])	ΔTm (Nucleic Acid [5])	MIC (Aspergillus fumigatus [6])	MFC (Aspergillus fumigatus [7])
CO[C@H]1/C=C/O[C@@]2(C)Oc3c(C)c(O)c4c(O)c(c(/C=N/N5CCN(C)CC5)c(O)c4c3C2=O)NC(=O)/C(C)=C\C=C\[C@H](C)[C@H](O)[C@@H](C)[C@@H](O)[C@@H](C)[C@H](OC(C)=O)[C@@H]1C [RIFAMPIN]	0.062 µg/mL (≈ 0.0753 µM)	–	–	–	–	–	–
Cc1cc(NC(=N)N)ccc1-c1ccc(-c2ccc(NC(=N)N)cc2C)o1.Cl.Cl	≤ 1 µg/mL	1.04 µg/mL	2.08 µg/mL	17.8	6.9	33.4 µg/mL	33.4 µg/mL
OC(Cn1cncn1)(Cn1cncn1)c1ccc(F)cc1F [FLUCONAZOLE]	–	6.25 µg/mL (≈ 20.4 µM)	25 µg/mL (≈ 81.6 µM)	–	–	–	–
Cl.Cl.N=C(N)Nc1ccc(-c2ccc(-c3ccc(NC(=N)N)cc3C(F)(F)F)o2)c(C(F)(F)F)c1	8 µg/mL	10 µg/mL	10 µg/mL	5.9	0	100 µg/mL	100 µg/mL
Cl.Cl.N=C(Nc1ccc(-c2ccc(-c3ccc(NC(=N)c4ccccc4)cc3)o2)cc1)c1ccccc1	1.56 µg/mL	25 µg/mL	50 µg/mL	28.6	15	–	–
N=C(Nc1ccc(-c2ccc(-c3ccc(NC(=N)c4ccccn4)cc3)o2)cc1)c1ccccn1	1.56 µg/mL (≈ 3.4 µM)	–	–	19.6	7.5	–	–
COc1cc(NC(=N)c2ccccn2)ccc1-c1ccc(-c2ccc(NC(=N)c3ccccn3)cc2OC)o1	≤ 1 µg/mL	≤ 1 µg/mL	≤ 1 µg/mL	19	7.8	≤ 1 µg/mL	≤ 1 µg/mL
N=C(N)c1ccc(-c2ccc(-c3ccc(C(=N)N)cc3)o2)cc1 [FURAMIDINE]	–	6.25 µg/mL (≈ 20.5 µM)	25 µg/mL (≈ 82.1 µM)	25	11.7	–	–
COc1cc(NC(=N)N)ccc1-c1ccc(-c2ccc(NC(=N)N)cc2OC)o1.Cl.Cl	16 µg/mL	10 µg/mL	100 µg/mL	15.2	2.8	100 µg/mL	100 µg/mL
Cc1cc(NC(=N)c2ccccn2)cc(C)c1-c1ccc(-c2c(C)cc(NC(=N)c3ccccn3)cc2C)o1	–	10 µg/mL (≈ 19.4 µM)	> 100 µg/mL	5.7	1.2	10 µg/mL (≈ 19.4 µM)	> 100 µg/mL
